Bioassay records as filed in PubChem BioAssay.
Sampled rows, rich in hits. Any-hit rate of the full collection: about 0.77%.
mIAP block: inhibitors of mouse IAP, primary screen, biochemical, luminescence, uHTS. purified mouse IAP, CDP-Star luminescence, 30 min. inhibition, % at 10 µM. actives 0.2% (n = 330,000). AID 2806, 2010;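 active means inhibition of at least 40% at 10 µM in the primary screen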;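 further: plate controls were DMSO with enzyme for no effect and no enzyme wells for full effect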
hIAP act: human IAP activators, primary screen, biochemical, luminescence, uHTS | purified human IAP, CDP-Star luminescence, 30 min; stronger effect = higher value; 1 = vehicle-only enzyme, 0 = enzyme-free background | actives 0.16% (n = 330,000) | Intestinal-type alkaline phosphatase (Homo sapiens), P09923 | activation factor at 10 µM;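 active means activation factor of the enzyme at least 2-fold when tested at 20 µM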
Target sequence (P09923 whole entry, looked up): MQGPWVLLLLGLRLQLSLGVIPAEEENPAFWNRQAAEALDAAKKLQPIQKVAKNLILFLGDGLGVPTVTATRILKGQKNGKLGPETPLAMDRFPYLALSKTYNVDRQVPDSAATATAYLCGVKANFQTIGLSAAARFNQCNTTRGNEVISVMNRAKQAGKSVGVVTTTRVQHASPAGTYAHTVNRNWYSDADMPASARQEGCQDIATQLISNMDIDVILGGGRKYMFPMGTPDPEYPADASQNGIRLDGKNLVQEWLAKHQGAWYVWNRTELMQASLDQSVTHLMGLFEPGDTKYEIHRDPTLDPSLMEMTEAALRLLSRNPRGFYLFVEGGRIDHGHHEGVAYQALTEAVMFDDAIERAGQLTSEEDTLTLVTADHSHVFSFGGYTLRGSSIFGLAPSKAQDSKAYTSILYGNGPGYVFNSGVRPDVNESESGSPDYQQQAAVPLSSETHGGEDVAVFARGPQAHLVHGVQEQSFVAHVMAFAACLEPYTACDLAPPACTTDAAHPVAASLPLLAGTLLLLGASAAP
bIAP inh: bovine intestinal alkaline phosphatase inhibitors, primary screen, selectivity assay for TNAP inhibitor project, biochemical, bovine IAP, CDP-star luminescence | alkaline phosphatase, intestinal [Bos taurus] | purified bovine IAP, 30 min | inhibition, % at 20 µM | 190,000 tested, under 10 active;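 active means over 50% inhibition of intestinal alkaline phosphatase at 20 µM in the single-dose screen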
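System: Purified bovine intestinal alkaline phosphatase (IAP) enzyme | Input: IAP diluted 1/65,000,000 in the well | Also added: CDP-star chemiluminescent phosphatase substrate, 30 µM final | Dosing: 20 µM single dose | Times: Enzyme reaction for 30 min at room temperature | Detection: Luminescence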
bIAP act: bovine intestinal alkaline phosphatase activators, primary screen, biochemical, bovine IAP, CDP-star luminescence | purified bovine IAP, 30 min; stronger effect = higher value; fold of DMSO-control signal, blank-subtracted | activation factor at 20 µM | actives 0.17% (n = 200,000) | AID 1016, 2008;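 active means activation factor of 2 or more at 20 µM, a signal rise over negative controls twice the positive control's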
mIAP act: activators of mouse IAP, primary screen, biochemical, luminescence, uHTS | AID 2805, 2010 | activation factor at 10 µM | intestinal alkaline phosphatase [Mus musculus] | muIAP, CDP-Star luminescence, 30 min; stronger effect = higher value; 1 = vehicle-only enzyme signal, 0 = enzyme-free wells | actives 0.24% (n = 330,000);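 active means activation factor of at least 2 at 20 µM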
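Assay system: mouse IAP enzyme; Reagent: CDP-Star chemiluminescent phosphatase substrate; Compound: DMSO-dissolved test compounds; Incubation: 30 min, room temperature; Technique: luminescence from enzymatic CDP-Star hydrolysis; Controls: DMSO-only wells and no-enzyme negative control.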
hIAP inh: human IAP inhibitors, primary screen, biochemical, luminescence, uHTS. actives 0.12% (n = 330,000). Intestinal-type alkaline phosphatase (Homo sapiens), P09923. inhibition, % at 10 µM. purified IAP, CDP-Star luminescence, 30 min;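 active means inhibition reaching a set limit with compound at 10 µM in the primary screen, cut at about 35% in these data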;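 further: plate controls were DMSO wells with enzyme for no effect and no-enzyme buffer wells for full effect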
hIAP act confirm: human IAP activators, confirmation, biochemical, luminescence, single concentration, uHTS hits; shares compounds with hIAP act; purified IAP, CDP-Star luminescence, 30 min; stronger effect = lower value; activation (%Activity, negative = activation), % at 8.3 µM; actives 10% (n = 880); AID 434926, 2010;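 active means at least twofold enzyme activation in any of six single-dose repeats, which the averaged readout prints as negative percent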
* hit, by the source's call; nt = no result given.

SMILES | mIAP block | hIAP act | bIAP inh | bIAP act | mIAP act | hIAP inh | hIAP act confirm
COC(=O)c1ccc(N2NC(=O)/C(=C/c3cc(OC)c(OC)c(OC)c3)C2=O)cc1 | -2 | 0.99 | nt | nt | 1 | 1 | nt
O=C(N/N=C/c1ccc2c(c1)OCO2)C(=O)Nc1cccc(Cl)c1 | 0 | 1.3 | nt | nt | 1 | -31 | nt
N#Cc1ccc(OCC(=O)NNC(=S)NC(=O)C2CC2)cc1 | 22 | 2.2* | nt | nt | 0.78 | -121 | 0
Cc1c(Cl)cccc1NC(=O)c1cc(-c2ccccc2O)n[nH]1 | -8 | 2* | 7 | 0.9 | 1.1 | -101 | 5
CCOCCCn1c(SCC(=O)Nc2ccc(OC)cc2)nc2ccccc2c1=O | 15 | 0.96 | nt | nt | 0.85 | 4 | nt
COC(=O)c1ccc(NC(=S)NC2CC2)cc1 | -6 | 0.91 | -2 | 1 | 1.1 | 9 | nt
CC(C)NC(=O)Nc1cccc2c1O[C@H](CN(C)S(C)(=O)=O)[C@@H](C)CN([C@H](C)CO)C2=O | 0 | 1.2 | nt | nt | 0.99 | -15 | nt
Cc1ccc2occ(/C=N/NC(=O)c3ccncc3)c(=O)c2c1 | 10 | 2.3* | nt | nt | 0.9 | -131 | -31
C/C(CC(=O)NCc1ccccc1Cl)=N/NC(=O)c1ccccn1 | 9 | 1.2 | nt | nt | 0.91 | -20 | nt
COc1cc(/C=C2/CC/C(=C/c3ccc(O)c(OC)c3)C2=O)ccc1O | 36 | 0.9 | nt | nt | 0.64 | 10 | nt
COc1ccccc1C(=O)NNC(=O)c1csc(N2CCOCC2)n1 | 2 | 2* | nt | nt | 0.98 | -105 | 2
O=C(CC(=O)c1ccccc1)Nc1ccccn1 | -1 | 0.58 | nt | nt | 1 | 42* | -16
COc1ccc(NC(=S)NC(=O)/C=C/c2ccco2)c(OC)c1 | 9 | 0.89 | nt | nt | 0.91 | 11 | nt
CCOC(=O)C1CCN(C(=O)C2(NC(=O)Nc3ccccc3C)CCCCC2)CC1 | -7 | 1.2 | nt | nt | 1.1 | -21 | nt
CC(=O)NC(=S)NNC(=O)C(c1ccccc1)c1ccccc1 | -5 | 2* | -99 | 2* | 1.1 | -103 | 7
CCCCNCCCCOc1ccccc1 | -4 | 2.1* | 22 | 0.8 | 1 | -110 | -70
O=C(CN1C(=O)C2CCCCC2C1=O)Nc1cc(C(F)(F)F)ccc1N1CCCC1 (stereo unspecified) | 7 | 0.96 | nt | nt | 0.93 | 4 | nt
COc1ccc(NC(=O)CN2C(=O)COc3ccc(S(=O)(=O)N4CCCCCC4)cc32)cc1 | -3 | 0.63 | nt | nt | 1 | 37* | 7
O=C(NCCOc1ccc(F)cc1)C1CCC(=O)N(CCN2CCOCC2)C1 (stereo unspecified) | -4 | 0.99 | nt | nt | 1 | 1 | nt
Cc1ccc2oc(C(=O)Nc3nonc3C)c(C)c2c1 | -4 | 0.62 | nt | nt | 1 | 38* | -20
Cc1ccc(S(=O)(=O)N2CCC3(CC2)OCCN3S(=O)(=O)c2c(C)cc(C)cc2C)cc1 | -6 | 1 | nt | nt | 1.1 | -4 | nt
N#C/C(=C\c1ccc(N2CCCC2)c([N+](=O)[O-])c1)c1nc2ccccc2[nH]1 | 12 | 0.65 | 21 | 0.8 | 0.88 | 35* | -1
COc1ccc(-n2c(C)cc(/C=C3\SC(=S)NC3=O)c2C)cc1 | 27 | 1.1 | 45 | 0.5 | 0.73 | -10 | nt
CC1CCCN(CCCN2C(=O)C3C(C(=O)Nc4ccc(Cl)cc4)C4C=CC3(O4)C2C(=O)NC2CCCCC2)C1 (stereo unspecified) | -7 | 1.4 | nt | nt | 1.1 | -36 | nt
COc1cc([N+](=O)[O-])ccc1NC(=O)NCC1CCN(Cc2ccc(Cl)cc2)CC1 | -2 | 0.92 | nt | nt | 1 | 8 | nt
COC(=O)c1cc(OC)c(OC)cc1NC(=O)CSc1nnc(-c2cccnc2)n1C | -9 | 2.1* | 1 | 1 | 1.1 | -115 | -12
